Consider 26 molecules from ChEMBL document CHEMBL3580560, “Isolation, Structural Modification, and HIV Inhibition of Pentacyclic Lupane-Type Triterpenoids from Cassine xylocarpa and Maytenus cuzcoina” (J Nat Prod, 2015).

A short description of data set [1]: Cytotoxicity against mock-infected human MT2 cells assessed as reduction in cell viability incubated for 48 hrs by cell-titer Glo assay. Format: cell-based. The essentials:
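Uninfected MT-2 cells received RPMI medium instead of viral supernatant and were treated in parallel with the same fivefold dilutions (100–0.032 μM). […] Values are the mean of at least three independent experiments.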

Data set [2] in a line: Selectivity index, ratio of CC50 for mock-infected human MT2 cells to IC50 for HIV1 NL4.3-Ren infected in human MT2 cells. Format: functional.
In data set [3] the test system is Human immunodeficiency virus 1. The experiment in a line: Antiviral activity against HIV1 NL4.3-Ren infected in human MT2 cells assessed as inhibition of viral growth measured 48 hrs post infection by luminometry. Format: functional, organism-based. Particulars: Human immunodeficiency virus 1, NL4.3-Ren, MT2, 48 h. The essentials:
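MT-2 cells infected with X4-tropic HIV-1 NL4.3-Ren supernatant produced in 293T cells. Fivefold serial dilutions from 100 to 0.032 μM were tested. At 48 h postinfection, cells were lysed and Renilla luciferase RLU were measured. IC50 was fitted from the dose–response curve; values are the mean of at least three independent experiments.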

For data set [4], the system named is Human immunodeficiency virus 1. The experiment in a line: Antiviral activity against HIV1 NL4.3-Ren infected in human MT2 cells assessed as inhibition of viral growth at 10 uM measured 48 hrs post infection by luminometry. Format: functional. Particulars: Human immunodeficiency virus 1, NL4.3-Ren, MT2, 48 h.

By CC50 is commonly meant the concentration that lowers cell viability or growth by half. For orientation: IC50 means the concentration at which inhibition is half-maximal. By inhibition is commonly meant how much of the control response was suppressed.

In the case of `C=C(C)[C@@H]1CC[C@]2(COC(C)=O)CC[C@]3(C)[C@H](CC[C@@H]4[C@@]5(C)CCC(=O)C(C)(C)[C@@H]5CC[C@]43C)[C@@H]12`, the CC50 at 48 h in data set [1] came to 20 µM. In addition, the “Ratio CC50/IC50” value in data set [2] is 1.5. Besides, in data set [3], the half-inhibitory concentration (IC50) is 13.4 µM. For the same molecule, the inhibition at 10 µM in data set [4] is more than 50%.

On to `C=C(CO)[C@@H]1CC[C@]2(C)CC[C@]3(C)[C@H](CC[C@@H]4[C@@]5(C)CCC(=O)C(C)(C)[C@@H]5[C@H](O)C[C@]43C)[C@@H]12`, for which the CC50 at 48 h in data set [1] came to 20 µM. For the same molecule, the “Ratio CC50/IC50” value in data set [2] was 2.1. In data set [3], the IC50 worked out at 9.5 µM. For the same molecule, the inhibition at 10 µM in data set [4] was more than 50%.

As for `C=C(C(=O)O)[C@@H]1CC[C@]2(C)CC[C@]3(C)[C@H](CC[C@@H]4[C@@]5(C)CCC(=O)C(C)(C)[C@@H]5CC[C@]43C)[C@@H]12`, in data set [1], the 50% cytotoxic concentration (CC50) at 48 h is more than 100 µM. In addition, the IC50 in data set [3] stood at 100 µM. Further, the inhibition at 10 µM in data set [4] was more than 50%.

Consider `CC(C)(O)[C@@H]1CC[C@]2(C)CC[C@]3(C)[C@H](CC[C@@H]4[C@@]5(C)CCC(=O)C(C)(C)[C@@H]5[C@H](O)C[C@]43C)[C@@H]12`, for which the CC50 at 48 h in data set [1] was more than 100 µM. In addition, in data set [2], the “Ratio CC50/IC50” value is given as more than 14.3. Also, in data set [3], the IC50 was found to be 7 µM. Besides, in data set [4], the inhibition at 10 µM is more than 50%.

Consider `C=C(C)[C@@H]1CC[C@]2(C)CC[C@]3(C)[C@H](C[C@@H](O)[C@@H]4[C@@]5(C)C=CC(=O)C(C)(C)[C@@H]5CC[C@]43C)[C@@H]12`, for which the CC50 at 48 h in data set [1] is 60.4 µM. In data set [2], the “Ratio CC50/IC50” value was found to be 6.9. In addition, in data set [3], the IC50 is 8.7 µM. For the same molecule, in data set [4], the inhibition at 10 µM was more than 50%.

With `C=C(C)[C@@H]1CC[C@]2(C)CC[C@]3(C)[C@H](CC[C@@H]4[C@@]5(CO)CC[C@H](O)C(C)(C)[C@@H]5CC[C@]43C)[C@@H]12`, the CC50 at 48 h in data set [1] stood at 20 µM. The “Ratio CC50/IC50” value in data set [2] came to 2.9. Besides, in data set [3], the IC50 worked out at 6.9 µM. Besides, in data set [4], the inhibition at 10 µM was more than 50%.

As for `C=C(COC(C)=O)[C@@H]1CC[C@]2(C)CC[C@]3(C)[C@H](CC[C@@H]4[C@@]5(C)CCC(=O)C(C)(C)[C@@H]5CC[C@]43C)[C@@H]12`, in data set [1], the CC50 at 48 h stood at 36.2 µM. In addition, the “Ratio CC50/IC50” value in data set [2] is recorded as 2.8. The IC50 in data set [3] was found to be 13.1 µM. The inhibition at 10 µM in data set [4] is more than 50%.

On to `CC(C)(O)[C@@H]1CC[C@]2(C)CC[C@]3(C)[C@H](CC[C@@H]4[C@@]5(C)CC[C@H](O)C(C)(C)[C@@H]5[C@H](O)C[C@]43C)[C@@H]12`, for which the inhibition at 10 µM in data set [4] was less than 50%.

For the molecule `C=C(C)[C@@H]1CC[C@]2(CO)CC[C@]3(C)[C@H](CC[C@@H]4[C@@]5(C)[C@H](O)C[C@@H](O)C(C)(C)[C@@H]5CC[C@]43C)[C@@H]12`, in data set [4], the inhibition at 10 µM was less than 50%.

For the molecule `C=C(C)[C@@H]1CC[C@]2(CO)CC[C@]3(C)[C@H](C[C@@H](O)[C@@H]4[C@@]5(C)CCC(=O)C(C)(C)[C@@H]5CC[C@]43C)[C@@H]12`, the inhibition at 10 µM in data set [4] is less than 50%.

`C=C(COC(C)=O)[C@@H]1CC[C@]2(C)CC[C@]3(C)[C@H](CC[C@@H]4[C@@]5(C)CC[C@H](OC(C)=O)C(C)(C)[C@@H]5CC[C@]43C)[C@@H]12`: the inhibition at 10 µM in data set [4] was less than 50%.

Take `C=C(C)[C@@H]1CC[C@]2(C)CC[C@]3(C)[C@H](CC[C@@H]4[C@@]5(C)CC(Br)C(=O)C(C)(C)[C@@H]5CC[C@]43C)[C@@H]12` (stereo partly drawn): in data set [4], the inhibition at 10 µM is less than 50%.

As to `C=C(C)[C@@H]1CC[C@]2(C)CC[C@]3(C)[C@H](C[C@@H](OC(C)=O)[C@@H]4[C@@]5(C)CCC(=O)C(C)(C)[C@@H]5CC[C@]43C)[C@@H]12`, in data set [4], the inhibition at 10 µM is less than 50%.

For the molecule `C=C(CCl)[C@@H]1CC[C@]2(C)CC[C@]3(C)[C@H](C[C@@H](OC(C)=O)[C@@H]4[C@@]5(C)CCC(=O)C(C)(C)[C@@H]5CC[C@]43C)[C@@H]12`, in data set [4], the inhibition at 10 µM is less than 50%.

Consider `C=C(CCl)[C@@H]1CC[C@]2(C)CC[C@]3(C)[C@H](C[C@@H](OC(C)=O)[C@@H]4[C@@]5(C)C=CC(=O)C(C)(C)[C@@H]5CC[C@]43C)[C@@H]12`, for which the inhibition at 10 µM in data set [4] was less than 50%.

As for `C=C(CO)[C@@H]1CC[C@]2(C)CC[C@]3(C)[C@H](CC[C@@H]4[C@@]5(C)CCC(=O)C(C)(C)[C@@H]5CC[C@]43C)[C@@H]12`, the inhibition at 10 µM in data set [4] was less than 50%.

As for `C=C(C)[C@@H]1CC[C@]2(CO)CC[C@]3(C)[C@H](CC[C@@H]4[C@@]5(C)CC[C@@H](O)C(C)(C)[C@@H]5CC[C@]43C)[C@@H]12` [3-EPI-BETULIN], the CC50 at 48 h in data set [1] came out at 20 µM. The “Ratio CC50/IC50” value in data set [2] was 2.3. Moreover, the concentration for half-maximal inhibition (IC50) in data set [3] turned out to be 8.8 µM. For the same molecule, the inhibition at 10 µM in data set [4] was more than 50%.

As to `C=C(C)[C@@H]1CC[C@]2(COC(C)=O)CC[C@]3(C)[C@H](CC[C@@H]4[C@@]5(C)CC[C@H](OC(C)=O)C(C)(C)[C@@H]5CC[C@]43C)[C@@H]12` [BETULIN DIACETATE], the inhibition at 10 µM in data set [4] was less than 50%.

As to `C=C(C)[C@@H]1CC[C@]2(CO)CC[C@]3(C)[C@H](CC[C@@H]4[C@@]5(C)CC[C@H](O)C(C)(C)[C@@H]5CC[C@]43C)[C@@H]12` [BETULIN], the inhibition at 10 µM in data set [4] was less than 50%.

In the case of `C=C(C)[C@@H]1CC[C@]2(C=O)CC[C@]3(C)[C@H](CC[C@@H]4[C@@]5(C)CCC(=O)C(C)(C)[C@@H]5CC[C@]43C)[C@@H]12` [BETULONAL], the CC50 at 48 h in data set [1] came to 20 µM. The “Ratio CC50/IC50” value in data set [2] was 4.8. For the same molecule, the half-maximal inhibitory concentration (IC50) in data set [3] amounted to 4.2 µM. Further, the inhibition at 10 µM in data set [4] was more than 50%.

For the molecule `C=C(C)[C@@H]1CC[C@]2(CO)CC[C@]3(C)[C@H](CC[C@@H]4[C@@]5(C)CCC(=O)C(C)(C)[C@@H]5CC[C@]43C)[C@@H]12` [BETULONE], the CC50 at 48 h in data set [1] is more than 100 µM. Besides, the “Ratio CC50/IC50” value in data set [2] was more than 24.5. Also, the IC50 in data set [3] turned out to be 4.1 µM. In addition, in data set [4], the inhibition at 10 µM was more than 50%.

For `C=C(C)[C@@H]1CC[C@]2(C(=O)O)CC[C@]3(C)[C@H](CC[C@@H]4[C@@]5(C)CC[C@H](OC(=O)CC(C)(C)C(=O)O)C(C)(C)[C@@H]5CC[C@]43C)[C@@H]12` [BEVIRIMAT], in data set [1], the CC50 at 48 h is more than 10 µM. Further, the “Ratio CC50/IC50” value in data set [2] is given as more than 1000. For the same molecule, the IC50 in data set [3] is 0.01 µM. The inhibition at 10 µM in data set [4] was more than 50%.

On to `C=C(C)[C@@H]1CC[C@]2(C)CC[C@]3(C)[C@@H](CC[C@@H]4[C@@]5(C)C=CC(=O)C(C)(C)[C@@H]5CC[C@]43C)[C@@H]12` [GLOCHIDONE], for which, in data set [4], the inhibition at 10 µM is less than 50%.

For `C=C(C)[C@@H]1CC[C@]2(C)CC[C@]3(C)[C@H](CC[C@@H]4[C@@]5(C)CCC(=O)C(C)(C)[C@@H]5CC[C@]43C)[C@@H]12` [LUPENONE], the inhibition at 10 µM in data set [4] was less than 50%.

With `C=C(C)[C@@H]1CC[C@]2(C)CC[C@]3(C)[C@H](CC[C@@H]4[C@@]5(C)CC[C@H](O)C(C)(C)[C@@H]5CC[C@]43C)[C@@H]12` [LUPEOL], the inhibition at 10 µM in data set [4] is less than 50%.

In the case of `C=C(C)[C@@H]1CC[C@]2(C)CC[C@]3(C)[C@@H](C[C@@H](O)[C@@H]4[C@@]5(C)CCC(=O)C(C)(C)[C@@H]5CC[C@]43C)[C@@H]12` [RIGIDENOL], the inhibition at 10 µM in data set [4] was less than 50%.
